Reference: ChEMBL document CHEMBL1287796, “Discovery of new chemotype dipeptidyl peptidase IV inhibitors having (R)-3-amino-3-methyl piperidine as a pharmacophore” (Bioorg Med Chem Lett, 2010)
Calls of active or inactive are those of the source. The calls are words filed in the database; no cut-off is given here.

Key:
Liver microsomes [1] = assay: Metabolic stability in rat liver microsomes at 10 uM after 39 mins; type: ADME, Microsome; conditions: 0.5 h, in the assay text read “30 mins” for “39 mins”
Outline: (§1)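 Compound incubated for 30 min with hepatic microsomes (human or rat) plus NADPH. Metabolic stability is expressed as clearance in ml/min/mg protein.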

Cytochrome P450 1A2 = biological target: T1, Cytochrome P450 1A2 (Homo sapiens, UniProt P05177); assay: Inhibition of CYP1A2 in human liver microsomes after 10 mins; type: ADME, Microsome
T1 sequence (P05177 whole entry): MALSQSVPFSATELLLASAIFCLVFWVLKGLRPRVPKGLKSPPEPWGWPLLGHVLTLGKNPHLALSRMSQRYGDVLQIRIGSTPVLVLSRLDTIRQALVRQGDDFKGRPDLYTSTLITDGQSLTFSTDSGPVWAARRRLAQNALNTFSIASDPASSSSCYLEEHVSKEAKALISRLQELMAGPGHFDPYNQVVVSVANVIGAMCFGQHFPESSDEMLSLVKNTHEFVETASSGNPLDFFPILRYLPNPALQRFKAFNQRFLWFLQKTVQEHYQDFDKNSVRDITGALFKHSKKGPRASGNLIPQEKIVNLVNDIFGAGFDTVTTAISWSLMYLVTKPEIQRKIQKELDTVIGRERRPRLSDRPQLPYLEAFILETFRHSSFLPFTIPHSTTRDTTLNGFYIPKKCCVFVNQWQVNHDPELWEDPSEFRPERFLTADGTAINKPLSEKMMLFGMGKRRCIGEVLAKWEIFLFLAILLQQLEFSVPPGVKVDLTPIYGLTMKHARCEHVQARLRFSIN
Outline: (§2)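 Human liver microsomes incubated with test compound and NADPH for 10 min; CYP isoform inhibition reported as IC50.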

Dipeptidyl peptidase 8 = Dipeptidyl peptidase 8 (Homo sapiens, UniProt Q6V1X1); assay: Inhibition of DPP8
Liver microsomes [2] = assay: Metabolic stability in human liver microsomes at 10 uM after 39 mins; type: ADME, Microsome; conditions: 0.5 h, in the assay text read “30 mins” for “39 mins”; outline: as §1
Dipeptidyl peptidase 9 = Dipeptidyl peptidase 9 (Homo sapiens, UniProt Q86TI2); assay: Inhibition of DPP9
Cytochrome P450 2D6 = Cytochrome P450 2D6 (Homo sapiens, UniProt P10635); assay: Inhibition of CYP2D6 in human liver microsomes after 10 mins; type: ADME, Microsome; outline: as §2
Cytochrome P450 3A4 = Cytochrome P450 3A4 (Homo sapiens, UniProt P08684); assay: Inhibition of CYP3A4 in human liver microsomes after 10 mins; type: ADME, Microsome; outline: as §2
[3] = Lipophilicity, log P of the compound; type: physicochemical; conditions: octanol/water
[4] = Oral bioavailability in rat at 10 mg/kg; type: ADME, organism-based; conditions: in vivo
[5] = Clearance in rat at 1 mg/kg, iv; type: ADME, organism-based; set-up: dose 1 mg/kg, route intravenous; conditions: in vivo
Rattus norvegicus [6] = organism: Rattus norvegicus; conditions: Zucker-Fatty, 1 mg/kg
Rattus norvegicus [7] = organism: Rattus norvegicus; conditions: Zucker-Fatty, 1 mg/kg; remark: listed apart in the source
[8] = Half life in rat at 10 mg/kg, po; type: ADME, organism-based; set-up: dose 10 mg/kg, route oral; conditions: in vivo
[9] = Protein binding in human serum; type: ADME, cell-free; conditions: read-out: PB (converted)
[10] = Tmax in rat at 1 mg/kg, iv and 10 mg/kg, po; type: ADME, organism-based; conditions: in vivo
[11] = Volume of distribution at steady state in rat at 1 mg/kg, iv; type: ADME, organism-based; set-up: dose 1 mg/kg, route intravenous; conditions: in vivo, read-out: Vdss

Sequence of Dipeptidyl peptidase 8 (Q6V1X1 whole entry): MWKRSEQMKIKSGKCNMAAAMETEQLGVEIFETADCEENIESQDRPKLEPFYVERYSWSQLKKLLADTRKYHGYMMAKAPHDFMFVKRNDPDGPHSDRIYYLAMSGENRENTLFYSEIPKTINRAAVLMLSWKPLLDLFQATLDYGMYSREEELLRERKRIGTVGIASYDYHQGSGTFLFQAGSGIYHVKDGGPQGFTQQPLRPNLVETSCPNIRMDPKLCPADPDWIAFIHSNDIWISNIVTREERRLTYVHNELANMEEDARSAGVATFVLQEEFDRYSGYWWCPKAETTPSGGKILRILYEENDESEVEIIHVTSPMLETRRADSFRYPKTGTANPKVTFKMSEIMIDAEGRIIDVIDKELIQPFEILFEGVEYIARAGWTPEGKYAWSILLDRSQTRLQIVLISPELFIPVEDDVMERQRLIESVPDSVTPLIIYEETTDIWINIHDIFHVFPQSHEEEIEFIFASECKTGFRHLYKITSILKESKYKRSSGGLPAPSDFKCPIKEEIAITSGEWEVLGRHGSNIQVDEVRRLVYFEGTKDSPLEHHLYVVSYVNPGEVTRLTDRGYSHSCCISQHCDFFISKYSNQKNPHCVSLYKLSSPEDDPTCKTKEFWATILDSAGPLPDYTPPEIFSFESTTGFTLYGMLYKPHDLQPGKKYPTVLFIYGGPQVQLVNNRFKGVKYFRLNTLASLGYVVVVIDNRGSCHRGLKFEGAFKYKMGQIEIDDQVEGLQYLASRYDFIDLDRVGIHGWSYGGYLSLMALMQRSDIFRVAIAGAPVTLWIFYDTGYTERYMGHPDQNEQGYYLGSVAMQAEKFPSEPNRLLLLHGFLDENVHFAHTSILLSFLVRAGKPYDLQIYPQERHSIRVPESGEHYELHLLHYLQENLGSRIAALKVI
Sequence of Cytochrome P450 3A4 (P08684 whole entry): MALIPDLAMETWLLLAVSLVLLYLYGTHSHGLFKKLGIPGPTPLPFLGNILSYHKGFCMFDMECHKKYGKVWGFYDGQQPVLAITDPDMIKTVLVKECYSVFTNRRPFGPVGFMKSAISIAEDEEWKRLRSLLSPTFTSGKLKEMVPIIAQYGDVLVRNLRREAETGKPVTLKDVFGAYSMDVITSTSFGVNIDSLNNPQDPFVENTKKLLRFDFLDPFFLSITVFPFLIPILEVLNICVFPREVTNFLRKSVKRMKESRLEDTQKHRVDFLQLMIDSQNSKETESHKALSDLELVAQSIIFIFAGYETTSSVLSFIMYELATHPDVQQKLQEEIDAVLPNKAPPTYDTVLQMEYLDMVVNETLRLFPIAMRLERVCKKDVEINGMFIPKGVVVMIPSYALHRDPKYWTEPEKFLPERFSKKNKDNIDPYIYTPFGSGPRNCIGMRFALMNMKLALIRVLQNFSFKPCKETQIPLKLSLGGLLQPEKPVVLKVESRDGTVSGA
Sequence of Dipeptidyl peptidase 9 (Q86TI2 whole entry): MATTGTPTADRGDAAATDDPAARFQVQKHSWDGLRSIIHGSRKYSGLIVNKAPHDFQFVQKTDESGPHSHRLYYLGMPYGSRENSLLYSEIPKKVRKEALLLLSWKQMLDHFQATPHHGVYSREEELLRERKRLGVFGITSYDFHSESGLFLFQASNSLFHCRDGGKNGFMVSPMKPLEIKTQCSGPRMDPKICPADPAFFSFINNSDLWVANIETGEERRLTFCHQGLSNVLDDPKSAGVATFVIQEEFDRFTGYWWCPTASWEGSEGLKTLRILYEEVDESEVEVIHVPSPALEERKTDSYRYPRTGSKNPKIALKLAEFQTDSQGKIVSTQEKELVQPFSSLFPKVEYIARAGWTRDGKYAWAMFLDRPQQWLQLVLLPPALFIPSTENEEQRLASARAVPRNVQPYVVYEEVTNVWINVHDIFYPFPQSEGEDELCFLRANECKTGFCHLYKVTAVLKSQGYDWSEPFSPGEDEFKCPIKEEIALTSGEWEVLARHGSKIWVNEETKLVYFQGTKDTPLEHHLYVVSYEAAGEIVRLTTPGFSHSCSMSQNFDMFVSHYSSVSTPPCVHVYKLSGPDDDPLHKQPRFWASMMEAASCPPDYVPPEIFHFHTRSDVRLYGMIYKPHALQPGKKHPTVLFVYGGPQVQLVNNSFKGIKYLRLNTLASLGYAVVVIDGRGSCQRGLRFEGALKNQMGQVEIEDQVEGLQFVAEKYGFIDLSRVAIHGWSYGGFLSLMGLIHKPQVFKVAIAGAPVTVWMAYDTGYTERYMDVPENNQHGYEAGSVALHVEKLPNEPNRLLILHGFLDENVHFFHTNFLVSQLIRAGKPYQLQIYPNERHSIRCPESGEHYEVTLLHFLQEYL
Sequence of Cytochrome P450 2D6 (P10635 whole entry): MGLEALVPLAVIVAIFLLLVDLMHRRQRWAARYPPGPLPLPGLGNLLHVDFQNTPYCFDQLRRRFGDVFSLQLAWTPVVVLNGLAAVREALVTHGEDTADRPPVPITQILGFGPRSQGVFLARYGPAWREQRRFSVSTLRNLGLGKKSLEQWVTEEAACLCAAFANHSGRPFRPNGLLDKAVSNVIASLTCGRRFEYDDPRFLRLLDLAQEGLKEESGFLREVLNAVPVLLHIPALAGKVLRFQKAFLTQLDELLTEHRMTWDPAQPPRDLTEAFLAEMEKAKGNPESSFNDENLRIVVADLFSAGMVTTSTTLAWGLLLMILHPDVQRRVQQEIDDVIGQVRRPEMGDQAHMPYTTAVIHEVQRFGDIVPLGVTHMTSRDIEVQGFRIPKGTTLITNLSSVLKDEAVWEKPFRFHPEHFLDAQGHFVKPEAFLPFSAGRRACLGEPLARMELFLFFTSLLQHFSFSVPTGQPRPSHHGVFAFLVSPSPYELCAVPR

Compound | Microsomal clearance (Liver microsomes [1]) | IC50 (Cytochrome P450 1A2) | IC50 (Dipeptidyl peptidase 8) | Microsomal clearance (Liver microsomes [2]) | IC50 (Dipeptidyl peptidase 9) | IC50 (Cytochrome P450 2D6) | IC50 (Cytochrome P450 3A4) | also measured
Cc1ccc(F)cc1Cn1c(N2CCC[C@@](C)(N)C2)cc2ncn(C)c(=O)c21.Cl | 264 µL/min/mg | > 40 µM | > 10 µM | 48 µL/min/mg | > 10 µM | 14.3 µM | 11.9 µM | –
Cn1c(=O)c2c(cc(N3CCC[C@@](C)(N)C3)n2Cc2ccccc2C#N)n(C)c1=O | – | – | > 10 µM | – | > 10 µM | – | – | logP [3]: 0.28
Cn1cnc2cc(N3CCC[C@@](C)(N)C3)n(Cc3cc(F)ccc3C#N)c2c1=O | – | – | > 10 µM | – | > 10 µM | – | – | –
CCOCCCn1c(=O)n(C)c(=O)c2c1cc(N1CCC[C@@](C)(N)C1)n2Cc1cc(F)ccc1Cl | – | – | > 10 µM | – | > 10 µM | – | – | –
Cl.Cn1c(=O)c2c(cc(N3CCC[C@@](C)(N)C3)n2Cc2cc(F)ccc2Cl)n(CCCO)c1=O | 17 µL/min/mg | > 40 µM | > 10 µM | 16 µL/min/mg | > 10 µM | 0.2 µM | 7.7 µM | –
CCn1c(=O)n(C)c(=O)c2c1cc(N1CCC[C@@](C)(N)C1)n2Cc1cc(F)ccc1C#N.Cl | < 10 µL/min/mg | 26.8 µM | > 10 µM | 21 µL/min/mg | > 10 µM | 0.4 µM | 9.4 µM | –
Cc1ccc(F)cc1Cn1c(N2CCC[C@@](C)(N)C2)cc2c1c(=O)n(C)c(=O)n2C.Cl | 13 µL/min/mg | > 40 µM | > 10 µM | 56 µL/min/mg | > 10 µM | > 40 µM | 20.2 µM | bioavailability [4]: 69.3%; clearance [5]: 51.5 mL/min/kg; inhibition (Rattus norvegicus [6]): Active; inhibition (Rattus norvegicus [7]): Active; half-life [8]: 4.69 h; fraction unbound [9]: 0.049; Tmax [10]: 3 h; Vd [11]: 14.4 L/kg
CN(C)C(=O)Cn1c(=O)n(C)c(=O)c2c1cc(N1CCC[C@@](C)(N)C1)n2Cc1cc(F)ccc1Cl.Cl | < 10 µL/min/mg | 26.3 µM | > 10 µM | 19 µL/min/mg | > 10 µM | < 0.165 µM | 13.4 µM | –
Cl.Cn1c(=O)c2c(cc(N3CCC[C@@](C)(N)C3)n2Cc2cc(F)ccc2Cl)n(C)c1=O | 46 µL/min/mg | > 40 µM | > 10 µM | 82 µL/min/mg | > 10 µM | 3.4 µM | 10.2 µM | –
Cn1cnc2cc(N3CCC[C@@](C)(N)C3)n(Cc3ccccc3C#N)c2c1=O | – | – | > 10 µM | – | > 10 µM | – | – | –
Cn1cnc2cc(N3CCC[C@@](C)(N)C3)n(Cc3cc(F)ccc3Cl)c2c1=O | – | – | > 10 µM | – | > 10 µM | – | – | –
